# Screening data from PubChem.
# SR-BI DiI inh = inhibitors of SR-BI mediated HDL lipid uptake, primary screen, ldlA[mSR-BI] cells, fluorescence, single point | Scavenger receptor class B member 1 (Mus musculus), Q61009 | ldlA[mSR-BI] CHO cells, DiI-HDL uptake fluorescence, 3 h | inhibition, % at 12.5 µM | 0.96% of 320,000 active | AID 488896, 2010;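 active means mean replicate inhibition of at least 70% and a set share of replicates each scoring 70 or more; inconclusive means meets just one of the two criteria; inactive means fails both criteria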;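 further: 0% = median of neutral control wells and 100% = median of positive control wells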
# Target sequence (Q61009 whole entry, looked up): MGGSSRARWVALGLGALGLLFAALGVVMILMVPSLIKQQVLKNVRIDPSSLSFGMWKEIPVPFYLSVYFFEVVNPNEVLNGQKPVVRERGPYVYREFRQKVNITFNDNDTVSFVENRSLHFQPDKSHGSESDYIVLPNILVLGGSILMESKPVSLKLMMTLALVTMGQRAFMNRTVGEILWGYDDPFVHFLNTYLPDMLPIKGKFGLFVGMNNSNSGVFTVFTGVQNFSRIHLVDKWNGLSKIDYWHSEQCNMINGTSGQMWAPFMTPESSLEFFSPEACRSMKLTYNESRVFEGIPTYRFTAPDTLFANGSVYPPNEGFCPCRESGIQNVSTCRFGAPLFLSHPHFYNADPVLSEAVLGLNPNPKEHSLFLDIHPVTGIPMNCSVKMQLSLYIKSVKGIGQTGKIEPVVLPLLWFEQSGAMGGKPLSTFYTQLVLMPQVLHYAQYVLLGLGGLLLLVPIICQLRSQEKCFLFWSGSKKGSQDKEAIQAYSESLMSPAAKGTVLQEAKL
# ARNT-TACC3 inh = disruptors of ARNT/TACC3 protein interaction, primary screen, biochemical, AlphaScreen, single concentration; 0.66% of 390,000 active; AlphaScreen His-ARNT PAS-B/GST-TACC3 binding, luminescence; TACC3 fragment carries E629A point mutation; Transforming acidic coiled-coil-containing protein 3 (Homo sapiens), Q9Y6A5; inhibition, % at 9.99 µM;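 active means mean inhibition of replicates at least 50% and at least half of replicates each reaching 50%; inconclusive means half or more replicates reach 50% but mean below 50%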;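 further: 0% = complete ARNT plus TACC3 wells and 100% = ARNT alone without TACC3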
# SR-BI DiI-HDL act = activators of SR-BI mediated DiI-HDL uptake, primary screen, ldlA[mSR-BI] CHO cells, DiI fluorescence; 3 h; 100 = double the neutral-control signal; activation, % at 12.5 µM; 0.096% of 320,000 active; AID 504775, 2011;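 active means mean replicate activation of at least 60% and every replicate at or above 60%; inconclusive means mean or all-replicate condition met, but not both; inactive means mean below 60% and not all replicates reaching 60%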;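 further: 0% = median plate neutral-control signal and 100% = twice that signal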
#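 Material: SR-BI-overexpressing, LDLR-lacking CHO cells | Dosing: Single compound concentration, delivered by pin transfer | Probe or stimulus: Labelled HDL, 10 µg/mL | Signal: Bottom-read cell fluorescence after medium removal, ex 550/em 595 nm | Schedule: 3 h, 37 °C | Evaluation: HDL uptake via cellular fluorescence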
# sPLA2-III inh = human group III sPLA2 inhibitors, primary screen, biochemical, QFRET, BODIPY PC-A2 liposome substrate; Group 3 secretory phospholipase A2 (Homo sapiens), Q9NZ20; QFRET BODIPY PC-A2 liposome hydrolysis, fluorescence; inhibition, % at 12.2 µM; 0.56% of 370,000 active; AID 743126, 2013;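 active means inhibition above mean plus 3 SD of compounds lying within the high and low control bounds, cut at about 19% in these data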;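 further: 0% = median of test compound wells and 100% = no enzyme DMSO wells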
# NSD2 HMT inh = NSD2 histone methyltransferase inhibitors, primary screen, biochemical, AlphaScreen, single concentration, set 2; inhibition, % at 12.5 µM; NSD2 peptide methylation, 120 min; AID 743445, 2014; 0.54% of 310,000 active; Histone-lysine N-methyltransferase NSD2 (Homo sapiens), O96028; in the data active means inhibition above about 50%
# XiGFP reactiv = activators of inactive X chromosome reactivation, primary screen, imaging, XiGFP fibroblasts, GFP high-content imaging, set 2; XiGFP mouse fibroblasts, % GFP-positive cells imaging, 3 d; cells co-treated with 5-aza-dC sensitizer; scaled so ellipticine positive control = 100%; 0.055% of 360,000 active; activation, % at 7.58 µM; AID 743238, 2013;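 active means mean normalized replicate activation at least 10% and every replicate at or above 10%; inconclusive means only one of the two criteria met; inactive means mean below 10% and not all replicates reach 10%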;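 further: 0% = median of on-plate neutral control wells and 100% = ellipticine 6 µM median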
#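 material = 68-5-11 XiGFP fibroblast line | medium = DMEM plus 5-aza-dC sensitizer | schedule = 3 days compound exposure | benchmarks = positive control ellipticine, 6 µM final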
# Starred values were filed as active, the others as inactive; ? = inconclusive; nt = not tested or not shown. Hits are enriched below; roughly 2% of the tested compounds scored in any of these assays.
SMILES,SR-BI DiI inh,ARNT-TACC3 inh,SR-BI DiI-HDL act,sPLA2-III inh,NSD2 HMT inh,XiGFP reactiv
C[C@]12C(=O)N(c3ccc(Br)cc3)C(=O)N1[C@@H]1c3ccccc3OC[C@@H]1[C@H]2c1ccccc1,75*,2,-75,-1,nt,0
O=c1c(CO)cc(CO)cc(CO)c1O,nt,74*,nt,-13,0,0
COc1ccc2c(C#CCCO)c(-c3ccc(S(C)(=O)=O)cc3)sc2c1,83*,19,-83,-37,nt,0
CSc1ccc(C(C(C(=O)c2cccs2)N2CCOCC2)N2CCOCC2)cc1 (centres undefined),-65,1,65*,1,1,nt
Nc1c(C(=O)Nc2ccccc2)sc2nc3c(c(-c4ccco4)c12)CCCC3,32,-5,-32,-4,1,nt
O=C(CCn1c(=O)c2cccn2c2ccccc21)Nc1ccc(F)cc1,75*,-1,-75,-4,-2,0
CC(C)c1ccccc1NC(=S)NC(=O)C1CCCCC1,17,-7,-17,10,1,0
CCC(Sc1ncnc2c1c(-c1ccccc1)cn2-c1ccc(OC)cc1)C(=O)OC (centres undefined),39,-32,-39,-10,-1,0
CC(C)C(=O)NC(NC(=S)Nc1cccc2cccnc12)C(Cl)(Cl)Cl (centres undefined),74*,12,-74,-4,17,nt
COc1ccc(C(=O)N/C(=C\c2cccs2)C(=O)N2CCN(C)CC2)cc1OC,14,5,-14,-3,-2,0
O=C(CN1C(=O)NC(c2ccccc2)(c2ccccc2)C1=O)NCc1ccco1,-10,0,10,-6,nt,0
Cc1cc(F)ccc1NC(=O)c1cc(S(=O)(=O)N2CCc3ccccc32)cn1C,32,-4,-32,-4,nt,0
COc1ccc(-c2[nH]ncc2N=Nc2cc(C)cc(C)c2)cc1,84*,7,-84,-23,4,0
c1ccc(N2CCN(c3ccccc3)C2c2ccncc2)cc1,11,-29,-11,8,1,nt
O=C(Nc1nc2ccc(Cl)cc2s1)c1ccco1,17,0,-17,-20,-2,nt
Cc1nc2c(-c3ccc(F)cc3)c(C)nn2c(C)c1CCC(=O)Nc1ccc(F)cc1F,75*,11,-75,6,14,0
CC1CCCN(S(=O)(=O)c2ccc(C(=O)Nc3nnc(-c4ccccn4)o3)cc2)C1 (centres undefined),13,nt,-13,3,0,0
Cc1ccc(C(=O)N/C(=C\c2ccco2)C(=O)NCCCn2ccnc2)cc1C,-10,77*,10,-6,nt,nt
Cc1c(NC(=O)CSc2nnc3c4ccccc4n(CCc4ccccc4)c3n2)c(=O)n(-c2ccccc2)n1C,82*,-2,-82,13,38,nt
Cn1c(-c2ccc(F)cc2)cnc1NCc1ccc(F)cc1F,-5,4,5,-24,-2,0
O=C(O)C1Nc2c(O)cccc2C2C=CCC12 (centres undefined),14,75*,-14,1,26,0
Nc1nc(-c2ccccc2)cn1N,-19,48*,19,12,-1,nt
Cc1ccc2c(c1)C1NC(=S)NC(C)(O2)C1C(=O)Nc1ccc(Cl)cc1 (centres undefined),39,-5,-39,7,-2,1
CC(C)CC[n+]1ccn(-c2nc3ccccc3nc2[N-]S(=O)(=O)c2ccccc2)c1,-17,-6,17,-1,3,nt
COc1ccc(CN(C)C[C@H]2OCCCC[C@H](C)Oc3ccc(NS(=O)(=O)c4c(C)noc4C)cc3C(=O)N([C@H](C)CO)C[C@@H]2C)cc1,nt,-6,nt,nt,nt,0
NC(=S)N/N=C/c1ccc(-c2ccccc2)o1,65,8,-65,13,2,0
